Measurements published in publication PMC7111758 (Tetrahedron, 2019).

Key:
vaccinia virus (VACV) = test: microbe, parasite or virus in culture; type: cell-based; details: for EC50: Orthopoxvirus vaccinia, HEL, read-out: Antiviral activity - EC50 VACV
[1] = tested on: herpes simplex virus type 2 (HSV-2) strain G; test: Antiviral assay, virus-induced cytopathic effect in HEL cells, HSV-2 G; type: cell-based; details: Human alphaherpesvirus 2, HEL, read-out: Antiviral activity - EC50 HSV-2 G (TK+)
[2] = tested on: varicella-zoster virus (VZV) strain Oka (TK+); test: microbe, parasite or virus in culture; type: cell-based; details: Human alphaherpesvirus 3, HEL, read-out: Antiviral activity - EC50 VZV Oka (TK+)
adenovirus-2 = test: Antiviral assay, virus-induced cytopathic effect, adenovirus-2; type: cell-based; details: for EC50: Human mastadenovirus C, read-out: Antiviral activity - EC50 Adeno-2
[3] = tested on: human cytomegalovirus (HCMV) strain Davis; test: Antiviral assay, virus-induced cytopathic effect in HEL cells, HCMV Davis; type: cell-based; details: Human betaherpesvirus 5, HEL, read-out: Antiviral activity - EC50 HCMV Davis
[4] = tested on: human cytomegalovirus (HCMV) strain AD-169; test: Antiviral assay, virus-induced cytopathic effect in HEL cells, HCMV AD-169; type: cell-based; details: HCMV replication; compared with reference drug ganciclovir
[5] = Cytostatic activity, inhibition of HEL cell growth; type: cell-based; details: human, HEL cells
Method in brief: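 HEL cells seeded at 5 × 10^3 cells/well, allowed to proliferate 24 h, then given medium with different concentrations of test compound. After three days at 37 °C, cell number counted with a Coulter counter. CC50 is the concentration reducing proliferation by 50% relative to untreated control cell counts.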

HEL cells = test: Cytotoxicity, microscopically detectable alteration of cell morphology; type: cell-based, human; details: for Cytotoxicity MCC (minimum cytotoxic concentration): microscopically detectable alteration of cell morphology

CC(C)OP(=O)(CO[C@H](CF)Cn1cnc(N)nc1=O)OC(C)C [8a, Diisopropyl (S)-{[(1-(4-amino-2-oxo-1,3,5-triazin-1(2H)-yl)-3-fluoropropan-2-yl)oxy]methyl}phosphonate]
activity against vaccinia virus (poxvirus) (vaccinia virus (VACV)): inactive
EC50 (vaccinia virus (VACV)): > 100 µM
EC50 [1]: 17.5 ± 10.6 µM
EC50 [2]: 11.7 ± 4 µM
EC50 (adenovirus-2): > 100 µM
activity against adenoviruses (adenovirus-2; in words): inactive
EC50 [3]: 7.9 ± 5.5 µM
EC50 against HCMV relative to ganciclovir [4]: about three times higher
CC50 at 3 days [5]: > 100 µM
Cytotoxicity MCC (minimum cytotoxic concentration) (HEL cells): >100 µM
cytotoxicity for HEL cells (HEL cells; no cytotoxicity up to the highest concentration tested): > 100 µM

CCOC(=O)C(C)NP(=O)(COC(CF)CN1CN2C=C(c3ccccc3)NC2=NC1=O)NC(C)C(=O)OCC (centres unmarked) [19a, Diethyl 2,2'-(((((1-fluoro-3-(2-oxo-7-phenyl-2,8-dihydroimidazo[1,2-a][1,3,5]triazin-3(4H)-yl)propan-2-yl)oxy)methyl)phosphoryl)bis(azanediyl))-dipropionate]
EC50 (vaccinia virus (VACV)): > 100 µM
EC50 [1]: > 100 µM
EC50 [2]: > 100 µM
EC50 (adenovirus-2): > 100 µM
EC50 [3]: > 100 µM
Cytotoxicity MCC (minimum cytotoxic concentration) (HEL cells): >100 µM

CCOC(=O)C(C)NP(=O)(COC(CF)CN1CN2C=C(c3ccc([N+](=O)[O-])cc3)NC2=NC1=O)NC(C)C(=O)OCC (centres unmarked) [19b, Diethyl 2,2'-(((((1-fluoro-3-(7-(4-nitrophenyl)-2-oxo-2,8-dihydroimidazo[1,2-a][1,3,5]triazin-3(4H)-yl)propan-2-yl)oxy)methyl)phosphoryl)bis(azanediyl))-dipropionate]
EC50 (vaccinia virus (VACV)): > 100 µM
EC50 [1]: > 100 µM
EC50 [2]: > 100 µM
EC50 (adenovirus-2): > 100 µM
EC50 [3]: > 100 µM
Cytotoxicity MCC (minimum cytotoxic concentration) (HEL cells): >100 µM

CCOC(=O)C(C)NP(=O)(COC(CF)CN1CN2C=C(c3ccc(OC)cc3)NC2=NC1=O)NC(C)C(=O)OCC (centres unmarked) [19c, Diethyl 2,2'-(((((1-fluoro-3-(7-(4-methoxyphenyl)-2-oxo-2,8-dihydroimidazo[1,2-a][1,3,5]triazin-3(4H)-yl)propan-2-yl)oxy)methyl)phosphoryl)bis(azanediyl))-dipropionate]
EC50 (vaccinia virus (VACV)): > 100 µM
EC50 [1]: > 100 µM
EC50 [2]: > 100 µM
EC50 (adenovirus-2): > 100 µM
EC50 [3]: > 100 µM
Cytotoxicity MCC (minimum cytotoxic concentration) (HEL cells): >100 µM

Nc1nc2c(ncn2COCCO)c(=O)[nH]1 [ACV, acyclovir, reference compound]
EC50 (vaccinia virus (VACV)): > 250 µM
EC50 [1]: 0.21 ± 0.12 µM
CC50 at 3 days [5]: > 440 µM
Cytotoxicity MCC (minimum cytotoxic concentration) (HEL cells): >440 µM

O=c1[nH]c(=O)n([C@H]2C[C@H](O)[C@@H](CO)O2)cc1/C=C/Br [BVDU, brivudine, reference compound]
EC50 (vaccinia virus (VACV)): 11.3 ± 6.4 µM
EC50 [1]: 123 ± 26 µM
EC50 [2]: 0.023 ± 0.021 µM
CC50 at 3 days [5]: > 300 µM
Cytotoxicity MCC (minimum cytotoxic concentration) (HEL cells): >300 µM

Nc1ccn(C[C@@H](CO)OCP(=O)(O)O)c(=O)n1 [CDV, cidofovir, reference compound]
EC50 (vaccinia virus (VACV)): 26 ± 12 µM
EC50 [1]: 1.3 ± 0.4 µM
EC50 (adenovirus-2): 8.3 ± 2.1 µM
EC50 [3]: 0.73 ± 0.31 µM
CC50 at 3 days [5]: > 300 µM
Cytotoxicity MCC (minimum cytotoxic concentration) (HEL cells): >300 µM

Nc1nc(O)c2ncn(COC(CO)CO)c2n1 [GCV, ganciclovir, reference compound]
EC50 (vaccinia virus (VACV)): > 100 µM
EC50 [1]: 0.03 µM
EC50 [3]: 3 ± 2.7 µM
CC50 at 3 days [5]: > 350 µM
Cytotoxicity MCC (minimum cytotoxic concentration) (HEL cells): >350 µM

Nc1ncn(C[C@@H](CF)OCP(=O)(O)O)c(=O)n1 [compound 9, (S)-{[1-(4-Amino-2-oxo-1,3,5-triazin-1(2H)-yl)-3-fluoropropan-2-yl]oxymethyl}phosphonic acid]
EC50 (vaccinia virus (VACV)): > 100 µM
EC50 [1]: > 100 µM
EC50 [2]: > 100 µM
EC50 (adenovirus-2): > 100 µM
EC50 [3]: > 100 µM
Cytotoxicity MCC (minimum cytotoxic concentration) (HEL cells): >100 µM

NC1=NC(=O)N(C[C@@H](CF)OCP(=O)(O)O)CN1 [compound 13, (S)-1-[3-Fluoro-2-(phosphonomethoxy)propyl]-5,6-dihydro-5-azacytosine]
EC50 (vaccinia virus (VACV)): > 100 µM
EC50 [1]: > 100 µM
EC50 [2]: > 100 µM
EC50 (adenovirus-2): > 100 µM
EC50 [3]: > 100 µM
Cytotoxicity MCC (minimum cytotoxic concentration) (HEL cells): >100 µM

Nc1ncn(CC(O)C(F)(F)F)c(=O)n1 (centres unmarked) [compound 22, 4-Amino-1-(3,3,3-trifluoro-2-hydroxypropyl)-1,3,5-triazin-2(1H)-one]
EC50 (vaccinia virus (VACV)): > 446 µM
EC50 [1]: 230 ± 29 µM
EC50 [2]: 40.6 ± 11.7 µM
EC50 (adenovirus-2): 268 ± 178 µM
EC50 [3]: 200 ± 17.8 µM
CC50 at 3 days [5]: > 446 µM
Cytotoxicity MCC (minimum cytotoxic concentration) (HEL cells): >446 µM

CC(=O)O.NC1=NC(=O)N(CC(O)C(F)(F)F)CN1 (centres unmarked) [compound 23, 6-Amino-4-oxo-3-(3,3,3-trifluoro-2-hydroxypropyl)-1,2,3,4-tetrahydro-1,3,5-triazin-1-ium acetate]
EC50 (vaccinia virus (VACV)): > 100 µM
EC50 [1]: > 100 µM
EC50 [2]: > 100 µM
EC50 (adenovirus-2): > 100 µM
EC50 [3]: > 100 µM
Cytotoxicity MCC (minimum cytotoxic concentration) (HEL cells): >100 µM

Nc1ncn(CC(OCP(=O)(O)O)C(F)(F)F)c(=O)n1 (centres unmarked) [compound 25, {[(3-(4-Amino-2-oxo-1,3,5-triazin-1(2H)-yl)-1,1,1-trifluoropropan-2-yl)oxy]methyl}phosphonic acid]
EC50 (vaccinia virus (VACV)): > 100 µM
EC50 [1]: > 100 µM
EC50 [2]: > 100 µM
EC50 (adenovirus-2): > 100 µM
EC50 [3]: > 100 µM
Cytotoxicity MCC (minimum cytotoxic concentration) (HEL cells): >100 µM
